Laboratory results as given in ChEMBL document CHEMBL4732118, “Discovery of indazole-pyridinone derivatives as a novel class of potent and selective MNK1/2 kinase inhibitors that protecting against endotoxin-induced septic shock” (Eur J Med Chem, 2021).
Values after ≈ are worked out from the molar mass of the structure shown.

Key:
[1] = Kinetic solubility of compound in pH 7.4 Soerensen's buffer at 500 uM measured after […] by UV-VIS absorption spectrophotometry; type: physicochemical; details: time 1.5 hrs, read-out: Kinetic_solubility
[2] = Kinetic solubility of compound in water at 500 uM measured after […] by UV-VIS absorption spectrophotometry; type: physicochemical; details: time 1.5 hrs, read-out: Kinetic_solubility
[3] = Tmax in CD-1 mouse at 5 mg/kg, po by LC-MS analysis; type: ADME, organism-based; details: in vivo
Outline: (§1)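 Female CD-1 mice, 5 weeks old, 3 animals per time point. Compound dissolved in DMSO, diluted in Captisol, given p.o. at 5 mg/kg or i.v. at 2 mg/kg. Animals sacrificed at 5, 15 and 30 min and 1, 2, 4, 7 and 24 h. Plasma precipitated with cold acetonitrile and quantified by LC-MS/MS (SRM, positive H-ESI) against a blank mouse plasma calibration curve.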

[4] = Cmax in CD-1 mouse at 5 mg/kg, po by LC-MS analysis; type: ADME, organism-based; parameters: route oral, dose 5 mg/kg; details: in vivo
Outline: (§2)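 Female CD-1 mice, 5 weeks old, 3 per time point. Dosed at 10 µl/g, DMSO solution diluted in Captisol, p.o. 5 mg/kg or i.v. 2 mg/kg. Sacrifice at 5, 15, 30 min and 1, 2, 4, 7, 24 h. Plasma acetonitrile-precipitated, quantified by LC-MS/MS (C18, positive H-ESI, SRM) against a calibration curve in blank mouse plasma.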

[5] = AUC (0 to t) in CD-1 mouse at 5 mg/kg, po by LC-MS analysis; type: ADME, organism-based; parameters: dose 5 mg/kg; details: in vivo; outline: as §2
[6] = AUC (0 to infinity) in CD-1 mouse at 5 mg/kg, po by LC-MS analysis; type: ADME, organism-based; parameters: time infinity, route oral, dose 5 mg/kg; details: in vivo; outline: as §2
[7] = Oral bioavailability in CD-1 mouse at 5 mg/kg by LC-MS analysis; type: ADME, organism-based; details: in vivo; outline: as §1
[8] = Tmax in CD-1 mouse at 2 mg/kg, iv by LC-MS analysis; type: ADME, organism-based; details: in vivo; outline: as §1
[9] = Cmax in CD-1 mouse at 2 mg/kg, iv by LC-MS analysis; type: ADME, organism-based; parameters: route intravenous, dose 2 mg/kg; details: in vivo; outline: as §2
[10] = AUC (0 to t) in CD-1 mouse at 2 mg/kg, iv by LC-MS analysis; type: ADME, organism-based; parameters: dose 2 mg/kg; details: in vivo; outline: as §2
[11] = AUC (0 to infinity) in CD-1 mouse at 2 mg/kg, iv by LC-MS analysis; type: ADME, organism-based; parameters: route intravenous, time infinity, dose 2 mg/kg; details: in vivo; outline: as §2

Row | solubility kinetic at […], 500 µM [1] [µM] | solubility kinetic at […], 500 µM [2] [µM] | Tmax [3] [min] | Cmax [4] [ng/mL] | AUCt [5] [ng·h/mL] | AUC [6] [ng·h/mL] | bioavailability [7] [%] | Tmax [8] [min] | Cmax [9] [ng/mL] | AUCt [10] [ng·h/mL] | AUC [11] [ng·h/mL] | Compound
1 | 466 (≈ 156 µg/mL) | > 500 | 15 | 335 | 517 | 674 | 33 | 4.8 | 1670 | 629 | 677 | Nc1n[nH]c2cc(-c3ccc(=O)n(Cc4ccccc4F)c3)ccc12
2 | 172 (≈ 60.3 µg/mL) | 275 (≈ 96.5 µg/mL) | 15 | 1050 | 2150 | 2410 | 100 | 4.8 | 1490 | 834 | 855 | Nc1n[nH]c2cc(-c3ccc(=O)n(Cc4cccc(Cl)c4)c3)ccc12
